Measurements from different studies.
Spike glycoprotein: Spike glycoprotein (Severe acute respiratory syndrome coronavirus 2, UniProt P0DTC2)
SLC18A2: Synaptic vesicular amine transporter (SLC18A2, Homo sapiens, UniProt Q05940)

CCOC(=O)c1ccc(OC(=O)CCCCCN=C(N)N)cc1  IC50 (Plasminogen (PLG, Homo sapiens, UniProt P00747); enzyme activity; inhibitor): 0.316 µM
CC[C@H](C)[C@H](NC(=O)[C@H](CCCCNC(=O)CN(CCNC(=O)CN(CCNC(=O)CN(CCNC(=O)CN(CCNC(=O)[C@H](CCCNC(=N)N)NC(C)=O)C(=O)Cn1ccc(N)nc1=O)C(=O)Cn1cnc2c(=O)[nH]c(N)nc21)C(=O)Cn1cnc2c(=O)[nH]c(N)nc21)C(=O)Cn1ccc(N)nc1=O)NC(=O)[C@H](CC(=O)O)NC(=O)[C@H](CO)NC(=O)[C@@H](NC(=O)[C@H](CCCNC(=N)N)NC(=O)[C@H](CCSC)NC(=O)[C@H](CO)NC(=O)[C@H](C)NC(=O)[C@H](CCC(=O)O)NC(=O)[C@H](C)NC(=O)[C@H](Cc1c[nH]cn1)NC(=O)CNC(=O)[C@H](CC(C)C)NC(=O)[C@H](CCC(=O)O)NC(=O)[C@H](CC(=O)O)NC(=O)[C@H](CC(C)C)NC(=O)[C@H](CC(C)C)NC(=O)[C@H](CCCNC(=N)N)NC(=O)[C@H](CS)NC(=O)[C@H](CCCC(=O)NCCN(CC(=O)NCCN(CC(=O)NCCN(CC(=O)NCCN(CC(=O)N[C@@H](CCCNC(=N)N)C(N)=O)C(=O)Cn1cnc2c(=O)[nH]c(N)nc21)C(=O)Cn1ccc(N)nc1=O)C(=O)Cn1ccc(N)nc1=O)C(=O)Cn1cnc2c(=O)[nH]c(N)nc21)NC(=O)[C@H](CCC(=O)O)NC(=O)[C@H](Cc1ccc(O)cc1)NC(=O)[C@@H](NC(=O)[C@H](CCCCN)NC(=O)[C@H](CCC(N)=O)NC(=O)[C@H](CC(C)C)NC(=O)[C@@H](NC(=O)[C@H](Cc1c[nH]c2ccccc12)NC(=O)[C@H](CCC(=O)O)NC(=O)[C@H](CCCCN)NC(=O)[C@H](CC(=O)O)NC(C)=O)[C@@H](C)CC)[C@@H](C)CC)C(C)C)C(=O)N[C@@H](Cc1ccc(O)cc1)C(=O)N[C@@H](CCC(=O)O)C(=O)N[C@@H](Cc1ccccc1)C(=O)N[C@@H](CCSC)C(=O)N[C@@H](CCCCN)C(=O)N[C@@H](CCCCN)C(N)=O  Kd (Spike glycoprotein; binding; SPR): 0.027 µM
O=c1[nH]c2ccccc2n1CCCN1CCC(n2c(=O)[nH]c3cc(Cl)ccc32)CC1  IC50 (SLC18A2; transporter uptake; inhibitor): 0.058 µM
COc1cc(CCNC(C)c2ccccc2O)c(OC)cc1C#N (stereo not drawn)  Ki (Alpha-2A adrenergic receptor (ADRA2A, Homo sapiens, UniProt P08913); cell-free assay; radioligand): 0.912 µM
O=C(Nc1ccc2c(c1)C=CCP(=O)(O)O2)c1ccccc1Br  Ki (Carbonic anhydrase 2 (CA2, Homo sapiens, UniProt P00918); enzyme activity; inhibitor; stopped-flow): > 10 µM
CC[C@H](C)[C@H](NC(=O)[C@H](CCCCNC(=O)CN(CCNC(=O)CN(CCNC(=O)CN(CCNC(=O)CN(CCNC(=O)[C@H](CCCNC(=N)N)NC(C)=O)C(=O)Cn1ccc(N)nc1=O)C(=O)Cn1cnc2c(=O)[nH]c(N)nc21)C(=O)Cn1cnc2c(=O)[nH]c(N)nc21)C(=O)Cn1ccc(N)nc1=O)NC(=O)[C@H](CC(=O)O)NC(=O)[C@H](CO)NC(=O)[C@@H](NC(=O)[C@H](CCCNC(=N)N)NC(=O)[C@H](CCSC)NC(=O)[C@H](CO)NC(=O)[C@H](C)NC(=O)[C@H](CCC(=O)O)NC(=O)[C@H](C)NC(=O)[C@H](Cc1c[nH]cn1)NC(=O)CNC(=O)[C@H](CC(C)C)NC(=O)[C@H](CCC(=O)O)NC(=O)[C@H](CC(=O)O)NC(=O)[C@H](CC(C)C)NC(=O)[C@H](CC(C)C)NC(=O)[C@H](CCCNC(=N)N)NC(=O)[C@H](CCS)NC(=O)[C@H](CCCC(=O)NCCN(CC(=O)NCCN(CC(=O)NCCN(CC(=O)NCCN(CC(=O)N[C@@H](CCCNC(=N)N)C(N)=O)C(=O)Cn1cnc2c(=O)[nH]c(N)nc21)C(=O)Cn1ccc(N)nc1=O)C(=O)Cn1ccc(N)nc1=O)C(=O)Cn1cnc2c(=O)[nH]c(N)nc21)NC(=O)[C@H](CCC(=O)O)NC(=O)[C@H](Cc1ccc(O)cc1)NC(=O)[C@@H](NC(=O)[C@H](CCCCN)NC(=O)[C@H](CCC(N)=O)NC(=O)[C@H](CC(C)C)NC(=O)[C@@H](NC(=O)[C@H](Cc1c[nH]c2ccccc12)NC(=O)[C@H](CCC(=O)O)NC(=O)[C@H](CCCCN)NC(=O)[C@H](CC(=O)O)NC(C)=O)[C@@H](C)CC)[C@@H](C)CC)C(C)C)C(=O)N[C@@H](Cc1ccc(O)cc1)C(=O)N[C@@H](CCC(=O)O)C(=O)N[C@@H](Cc1ccccc1)C(=O)N[C@@H](CCSC)C(=O)N[C@@H](CCCCN)C(=O)N[C@@H](CCCCN)C(N)=O  Kd (Spike glycoprotein; binding; SPR): 0.0052 µM
COc1ccc(C(=O)Nc2ccc3c(c2)C=CCP(=O)(O)O3)cc1  Ki (Carbonic anhydrase 1 (CA1, Homo sapiens, UniProt P00915); enzyme activity; inhibitor; stopped-flow): > 10 µM
O=c1[nH]c2ccccc2n1C1CCN(CCCC(c2ccc(F)cc2)c2ccc(F)cc2)CC1  IC50 (SLC18A2; transporter uptake; inhibitor; radiometric; cell membranes): 0.386 µM
Cn1c(=O)c2[nH]cnc2n(C)c1=O  IC50 (Solute carrier family 22 member 11 (SLC22A11, Homo sapiens, UniProt Q9NSA0); transporter uptake; inhibitor): 5.6 µM
